Experimental data reported in ChEMBL document CHEMBL4680236, “Design, synthesis and structure-activity relationships of novel 15-membered macrolides: Quinolone/quinoline-containing sidechains tethered to the C-6 position of azithromycin acylides” (Eur J Med Chem, 2020).
Values after ≈ are worked out from the molar mass of the structure shown.

Assays:
Type in all cases: functional
Streptococcus pneumoniae [1] = assay: Antibacterial activity against MLSB-resistant Streptococcus pneumoniae 07P390 harboring ermB gene assessed as reduction in microbial growth
Staphylococcus aureus [2] = assay: Bactericidal activity against MLSB/methicillin/ciprofloxacin-resistant Staphylococcus aureus PU32 harboring ermA gene
In short: (§1)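 Bacteria were exposed to 1- to 8-fold their MIC of test sample, then transferred to fresh culture medium without antibacterial compound and incubated for the required time. Colonies were then counted. MBC is the lowest concentration giving a reduction in colony number of >3 Log₁₀.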

Streptococcus pyogenes [3] = assay: Bactericidal activity against MLSB-resistant Streptococcus pyogenes 12-206 harboring ermA gene; in short: as §1
Streptococcus pneumoniae [4] = assay: Antibacterial activity against Erythromycin-susceptible Streptococcus pneumoniae ATCC 49619 assessed as reduction in microbial growth
Streptococcus pneumoniae [5] = assay: Bactericidal activity against penicillin-susceptible Streptococcus pneumoniae PU09 harboring mef gene; in short: as §1
Streptococcus pneumoniae [6] = assay: Ratio of MBC to MIC against penicillin-susceptible Streptococcus pneumoniae PU09
Streptococcus pneumoniae [7] = assay: Antibacterial activity against penicillin-susceptible Streptococcus pneumoniae PU09 harboring mef gene assessed as reduction in microbial growth
Haemophilus influenzae [8] = assay: Bactericidal activity against azithromycin-susceptible Haemophilus influenzae ATCC 49247
In short: (§2)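 Bacteria were exposed to 1- to 8-fold MIC of the sample, then transferred to fresh medium without antibacterial. After further incubation, colonies were counted. MBC was taken as the lowest concentration giving a >3 log10 reduction in colony number.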

Haemophilus influenzae [9] = assay: Ratio of MBC to MIC against azithromycin-susceptible Haemophilus influenzae ATCC 49247
Staphylococcus aureus [10] = assay: Bactericidal activity against MLSB/methicillin-resistant Staphylococcus aureus 15B196; in short: as §1
Streptococcus pyogenes [11] = assay: Antibacterial activity against MLSB-resistant Streptococcus pyogenes 12-206 harboring ermA gene assessed as reduction in microbial growth
Staphylococcus aureus [12] = assay: Antibacterial activity against MLSB/methicillin/ciprofloxacin-resistant Staphylococcus aureus PU32 harboring ermA gene assessed as reduction in microbial growth
Streptococcus pneumoniae [13] = assay: Bactericidal activity against MLSB-resistant Streptococcus pneumoniae 07P390 harboring ermB gene assessed as reduction in microbial growth; in short: as §1
Streptococcus pneumoniae [14] = assay: Bactericidal activity against Erythromycin-susceptible Streptococcus pneumoniae ATCC 49619; in short: as §2
Streptococcus pyogenes [15] = assay: Ratio of MBC to MIC against MLSB-resistant Streptococcus pyogenes 12-206 harboring ermA gene
Staphylococcus aureus [16] = assay: Antibacterial activity against MLSB/methicillin-resistant Staphylococcus aureus 15B196 assessed as reduction in microbial growth
Haemophilus influenzae [17] = assay: Antibacterial activity against azithromycin-susceptible Haemophilus influenzae ATCC 49247 assessed as reduction in microbial growth
Streptococcus pneumoniae [18] = assay: Ratio of MBC to MIC against Erythromycin-susceptible Streptococcus pneumoniae ATCC 49619
Staphylococcus aureus [19] = assay: Ratio of MBC to MIC against MLSB/methicillin/ciprofloxacin-resistant Staphylococcus aureus PU32 harboring ermA gene

Structure (SMILES)	MIC (Streptococcus pneumoniae [1])	MBC (Staphylococcus aureus [2])	MBC (Streptococcus pyogenes [3])	MIC (Streptococcus pneumoniae [4])	MBC (Streptococcus pneumoniae [5])	Ratio (Streptococcus pneumoniae [6])	MIC (Streptococcus pneumoniae [7])	MBC (Haemophilus influenzae [8])	Ratio (Haemophilus influenzae [9])	MBC (Staphylococcus aureus [10])	MIC (Streptococcus pyogenes [11])	MIC (Staphylococcus aureus [12])	MBC (Streptococcus pneumoniae [13])	MBC (Streptococcus pneumoniae [14])	Ratio (Streptococcus pyogenes [15])	MIC (Staphylococcus aureus [16])	MIC (Haemophilus influenzae [17])	Ratio (Streptococcus pneumoniae [18])	Ratio (Staphylococcus aureus [19])
CC[C@H]1OC(=O)[C@H](C)[C@@H](OC(=O)Cc2ccccn2)[C@H](C)[C@@H](O[C@@H]2O[C@H](C)C[C@H](N(C)C)[C@H]2O)[C@](C)(OC(=O)CCN2CCN(c3cc4c(cc3F)c(=O)c(C(N)=O)cn4CC)CC2)C[C@@H](C)CN(C)[C@H](C)[C@@H](O)[C@]1(C)O	64 µg/mL	> 256 µg/mL	128 µg/mL (≈ 118 µM)	0.5 µg/mL	8 µg/mL (≈ 7.39 µM)	2	4 µg/mL	4 µg/mL (≈ 3.7 µM)	1	128 µg/mL (≈ 118 µM)	16 µg/mL	128 µg/mL	128 µg/mL	1 µg/mL (≈ 0.924 µM)	8	128 µg/mL	4 µg/mL	2	
CC[C@H]1OC(=O)[C@H](C)[C@@H](OC(=O)Cc2ccccn2)[C@H](C)[C@@H](O[C@@H]2O[C@H](C)C[C@H](N(C)C)[C@H]2O)[C@](C)(OC(=O)CCN2CCN(c3nc4c(cc3F)c(=O)c(C(N)=O)cn4CC)CC2)C[C@@H](C)CN(C)[C@H](C)[C@@H](O)[C@]1(C)O	64 µg/mL	> 256 µg/mL	> 128 µg/mL	0.5 µg/mL	4 µg/mL (≈ 3.69 µM)	2	2 µg/mL	8 µg/mL (≈ 7.38 µM)	1	> 256 µg/mL	16 µg/mL	32 µg/mL	128 µg/mL	1 µg/mL (≈ 0.923 µM)	>8	256 µg/mL	8 µg/mL	2	>8
CC[C@H]1OC(=O)[C@H](C)[C@@H](OC(=O)Cc2ccccn2)[C@H](C)[C@@H](O[C@@H]2O[C@H](C)C[C@H](N(C)C)[C@H]2O)[C@](C)(OC(=O)CCNCCC#Cc2ccc3c(c2)c(=O)c(C(N)=O)cn3C2CC2)C[C@@H](C)CN(C)[C@H](C)[C@H]2OC(=O)O[C@@]21C	64 µg/mL	> 256 µg/mL	64 µg/mL (≈ 59 µM)	0.5 µg/mL	8 µg/mL (≈ 7.37 µM)	2	4 µg/mL	128 µg/mL (≈ 118 µM)	2	> 256 µg/mL	16 µg/mL	64 µg/mL	128 µg/mL	1 µg/mL (≈ 0.921 µM)	4	128 µg/mL	64 µg/mL	2	>4
CC[C@H]1OC(=O)[C@H](C)[C@@H](OC(=O)Cc2ccccn2)[C@H](C)[C@@H](O[C@@H]2O[C@H](C)C[C@H](N(C)C)[C@H]2O)[C@](C)(OC(=O)CCNCCC#Cc2ccc3c(c2)c(=O)c(C(=O)O)cn3C2CC2)C[C@@H](C)CN(C)[C@H](C)[C@H]2OC(=O)O[C@@]21C	64 µg/mL	> 256 µg/mL	64 µg/mL (≈ 58.9 µM)	1 µg/mL	8 µg/mL (≈ 7.36 µM)	2	4 µg/mL	128 µg/mL (≈ 118 µM)	2	> 256 µg/mL	32 µg/mL	64 µg/mL	64 µg/mL	1 µg/mL (≈ 0.921 µM)	2	> 256 µg/mL	64 µg/mL	1	>4
CC[C@H]1OC(=O)[C@H](C)[C@@H](OC(=O)Cc2ccccn2)[C@H](C)[C@@H](O[C@@H]2O[C@H](C)C[C@H](N(C)C)[C@H]2O)[C@](C)(OC(=O)CCNCCC#Cc2ccc3c(c2)c(=O)c(C(N)=O)cn3C2CC2)C[C@@H](C)CN(C)[C@H](C)[C@@H](O)[C@]1(C)O	256 µg/mL	> 256 µg/mL	128 µg/mL (≈ 121 µM)	0.5 µg/mL	4 µg/mL (≈ 3.78 µM)	1	4 µg/mL	64 µg/mL (≈ 60.4 µM)	1	> 256 µg/mL	32 µg/mL	128 µg/mL	> 256 µg/mL	0.5 µg/mL (≈ 0.472 µM)	4	> 256 µg/mL	64 µg/mL	1	
CC[C@H]1OC(=O)[C@H](C)[C@@H](OC(=O)Cc2ccccn2)[C@H](C)[C@@H](O[C@@H]2O[C@H](C)C[C@H](N(C)C)[C@H]2O)[C@](C)(OC(=O)CCN2CCN(c3cc4c(cc3F)c(=O)c(C(N)=O)cn4C3CC3)CC2)C[C@@H](C)CN(C)[C@H](C)[C@@H](O)[C@]1(C)O	128 µg/mL	> 256 µg/mL	128 µg/mL (≈ 117 µM)	0.25 µg/mL	4 µg/mL (≈ 3.66 µM)	1	4 µg/mL	128 µg/mL (≈ 117 µM)	2	> 256 µg/mL	16 µg/mL	128 µg/mL	128 µg/mL	0.5 µg/mL (≈ 0.457 µM)	8	> 256 µg/mL	64 µg/mL	2	
CC[C@H]1OC(=O)[C@H](C)[C@@H](OC(=O)Cc2ccccn2)[C@H](C)[C@@H](O[C@@H]2O[C@H](C)C[C@H](N(C)C)[C@H]2O)[C@](C)(OC(=O)CCNCCC#Cc2ccc3c(c2)c(=O)c(C(=O)NC)cn3C2CC2)C[C@@H](C)CN(C)[C@H](C)[C@@H](O)[C@]1(C)O	256 µg/mL	> 256 µg/mL	128 µg/mL (≈ 119 µM)	0.5 µg/mL	8 µg/mL (≈ 7.45 µM)	2	4 µg/mL	128 µg/mL (≈ 119 µM)	2	> 256 µg/mL	32 µg/mL	> 256 µg/mL	256 µg/mL	1 µg/mL (≈ 0.932 µM)	4	> 256 µg/mL	64 µg/mL	2	
CC[C@H]1OC(=O)[C@H](C)[C@@H](OC(=O)Cc2ccccn2)[C@H](C)[C@@H](O[C@@H]2O[C@H](C)C[C@H](N(C)C)[C@H]2O)[C@](C)(OC(=O)CCN2CCN(c3cc4c(cc3F)c(=O)c(C(=O)O)cn4C3CC3)CC2)C[C@@H](C)CN(C)[C@H](C)[C@H]2OC(=O)O[C@@]21C	> 256 µg/mL	> 256 µg/mL	> 256 µg/mL	4 µg/mL	16 µg/mL (≈ 14.3 µM)	4	4 µg/mL	16 µg/mL (≈ 14.3 µM)	2	> 256 µg/mL	64 µg/mL	> 256 µg/mL	> 256 µg/mL	16 µg/mL (≈ 14.3 µM)	>8	> 256 µg/mL	8 µg/mL	4	
